pIC50: −log10 of the molar value.
Legend:
[1] = target: Sodium-dependent noradrenaline transporter (Homo sapiens, UniProt P23975); test: Inhibition of norepinephrine transporter (unknown origin) assessed as suppression of synaptosomal uptake of norepinephrine
[2] = Inhibition of glutamate transporter (unknown origin) assessed as suppression of synaptosomal uptake of L-glutamate; parameters: species or system Homo sapiens
[3] = Inhibition of GABA transporter (unknown origin) assessed as suppression of synaptosomal uptake of GABA; parameters: species or system Homo sapiens
[4] = target: Sodium-dependent dopamine transporter (Homo sapiens, UniProt Q01959); test: Inhibition of dopamine transporter (unknown origin) assessed as suppression of synaptosomal uptake of dopamine
Sequence of Sodium-dependent dopamine transporter (Q01959 whole entry): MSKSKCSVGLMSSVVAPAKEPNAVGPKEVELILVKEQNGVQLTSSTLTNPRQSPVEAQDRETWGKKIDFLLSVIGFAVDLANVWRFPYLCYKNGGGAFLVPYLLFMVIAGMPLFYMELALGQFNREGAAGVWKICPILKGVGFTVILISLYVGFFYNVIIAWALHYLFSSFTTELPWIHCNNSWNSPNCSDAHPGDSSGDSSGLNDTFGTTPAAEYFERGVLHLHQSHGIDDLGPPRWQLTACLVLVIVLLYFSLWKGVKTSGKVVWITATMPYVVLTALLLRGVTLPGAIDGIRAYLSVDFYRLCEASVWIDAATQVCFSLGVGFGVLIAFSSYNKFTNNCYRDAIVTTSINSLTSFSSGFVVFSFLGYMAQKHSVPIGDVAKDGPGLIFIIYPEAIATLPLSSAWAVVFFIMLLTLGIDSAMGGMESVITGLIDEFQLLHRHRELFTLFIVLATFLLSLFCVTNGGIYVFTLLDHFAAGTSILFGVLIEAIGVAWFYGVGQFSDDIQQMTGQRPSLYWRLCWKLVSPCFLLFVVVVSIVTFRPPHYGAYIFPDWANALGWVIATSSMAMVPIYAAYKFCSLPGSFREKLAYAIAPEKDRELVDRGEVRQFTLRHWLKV

[5] = Cytotoxicity against human A549 cells at 10^-5 M by MTT assay relative to control; format: functional
[6] = Cytotoxicity against human Bel7402 cells at 10^-5 M by MTT assay relative to control; format: functional; details: Bel-7402
[7] = Cytotoxicity against human HCT8 cells at 10^-5 M by MTT assay relative to control; format: functional; details: HCT-8
[8] = Hepatoprotective activity in human HepG2 cells assessed as inhibition of paracetamol-induced cell damage at 10 uM preincubated for 1 hr followed by paracetamol addition measured after 24 hrs by MTT assay relative to control; format: functional
Method in brief: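 HepG2 cells damaged with paracetamol, test agents at 10 μM, with bicyclol (10 μM) as the positive control. Viability was read by MTT colorimetric assay and expressed as % of normal, and inhibition as % of paracetamol control. Values are mean ± SD, n = 3 (normal and control wells n = 6).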

[9] = Neuroprotective activity against glutamate-induced toxicity in human SK-N-SH cells assessed as cell viability at 10 uM after 24 hrs by MTT assay (reference value: 61.9 +/- 0.9%); format: functional; details: read-out: Activity
[10] = target: Sodium-dependent serotonin transporter (Homo sapiens, UniProt P31645); test: Inhibition of serotonin transporter (unknown origin) assessed as suppression of synaptosomal uptake of serotonin
Sequence of Sodium-dependent serotonin transporter (P31645 whole entry): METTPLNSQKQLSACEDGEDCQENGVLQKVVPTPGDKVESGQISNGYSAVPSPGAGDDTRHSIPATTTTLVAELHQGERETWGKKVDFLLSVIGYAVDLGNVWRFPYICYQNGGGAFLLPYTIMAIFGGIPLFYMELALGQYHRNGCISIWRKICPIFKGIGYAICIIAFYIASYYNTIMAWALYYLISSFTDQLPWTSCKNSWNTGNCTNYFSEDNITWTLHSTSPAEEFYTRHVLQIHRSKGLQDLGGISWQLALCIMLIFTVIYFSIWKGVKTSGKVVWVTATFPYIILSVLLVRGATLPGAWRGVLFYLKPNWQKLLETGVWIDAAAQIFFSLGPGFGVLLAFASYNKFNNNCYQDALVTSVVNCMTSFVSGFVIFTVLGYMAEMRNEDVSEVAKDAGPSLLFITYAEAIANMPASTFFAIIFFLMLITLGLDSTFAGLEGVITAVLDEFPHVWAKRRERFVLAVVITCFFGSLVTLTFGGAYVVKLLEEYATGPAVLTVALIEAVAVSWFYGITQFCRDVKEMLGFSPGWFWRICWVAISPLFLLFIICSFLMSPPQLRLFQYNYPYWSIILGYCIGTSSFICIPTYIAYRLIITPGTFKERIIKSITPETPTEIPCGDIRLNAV

Sequence of Sodium-dependent noradrenaline transporter (P23975 whole entry): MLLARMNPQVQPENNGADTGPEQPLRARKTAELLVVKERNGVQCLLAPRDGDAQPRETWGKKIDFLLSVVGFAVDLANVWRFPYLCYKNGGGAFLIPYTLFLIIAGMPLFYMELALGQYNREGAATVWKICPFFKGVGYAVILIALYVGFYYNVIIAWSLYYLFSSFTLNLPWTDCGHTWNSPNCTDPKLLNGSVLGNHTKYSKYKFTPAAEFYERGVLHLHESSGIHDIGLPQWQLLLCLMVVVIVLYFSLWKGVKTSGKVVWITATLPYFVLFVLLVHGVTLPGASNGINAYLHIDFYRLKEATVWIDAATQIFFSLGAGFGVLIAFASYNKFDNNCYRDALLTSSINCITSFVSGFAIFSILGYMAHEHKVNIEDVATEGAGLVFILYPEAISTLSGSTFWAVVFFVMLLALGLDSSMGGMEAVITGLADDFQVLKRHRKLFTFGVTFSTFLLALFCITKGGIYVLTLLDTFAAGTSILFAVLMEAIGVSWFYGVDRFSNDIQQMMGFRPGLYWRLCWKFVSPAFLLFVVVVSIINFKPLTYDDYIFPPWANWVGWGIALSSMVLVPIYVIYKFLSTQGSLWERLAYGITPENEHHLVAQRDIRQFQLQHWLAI

CC(C)=CCC[C@]1(C)[C@@H](CC=C(C)C)C[C@]2(CC=C(C)C)C(=O)C(CC=C(C)C)=C(O)[C@@]1(C(=O)C(C)C)C2=O
pIC50 [1]: 5.70 | pIC50 [2]: 5.70 | pIC50 [3]: 5.70 | pIC50 [4]: 5.70

CC(C)=CCC1=C2O[C@@H](C(C)(C)OO)C[C@@]23C[C@H](CC=C(C)C)C(C)(C)[C@@](C(=O)c2ccccc2)(C1=O)C3=O
inhibition at 10 µM [5]: 14.6% | inhibition at 10 µM [6]: 18.4% | inhibition at 10 µM [7]: -32.2%

CC[C@@H](C)C(=O)[C@]12C(=O)[C@]3(C)C[C@H](CC=C(C)C)[C@@]1(C)CC[C@H](C(C)(C)O)OC2=C(CC=C(C)C)C3=O
inhibition at 10 µM [8]: 24.9% | viability at 10 µM [9]: 70.8% | inhibition at 10 µM [5]: 8.65% | inhibition at 10 µM [6]: 8.64% | inhibition at 10 µM [7]: -41.2%

CC(C)=CC[C@H]1C[C@]2(CC=C(C)C)C(=O)C(C(=O)c3ccccc3)=C3O[C@H](C(C)(C)O)C[C@]3(C2=O)C1(C)C
viability at 10 µM [9]: 73.5% | inhibition at 10 µM [5]: 10.7% | inhibition at 10 µM [6]: 1.05% | inhibition at 10 µM [7]: 3.04%

CC(C)=CC[C@H]1C[C@@]2(C)C(=O)[C@](C(=O)c3ccccc3)(C(=O)C3=C2O[C@H](C(C)(C)O)C3)[C@]1(C)CCCC(C)C
viability at 10 µM [9]: 83%

CC(C)=CCC[C@]1(C)[C@@H](CC=C(C)C)CC2(C)C(=O)[C@@]3(CC=C(C)C)O[C@]2(O)[C@]1(C(=O)C(C)C)C3=O (some centres not stated)
inhibition at 10 µM [8]: 25.8%

CC(C)=CC[C@H]1C[C@@]2(CC=C(C)C)C(=O)[C@](C(=O)c3ccccc3)(C(=O)C3=C2O[C@@H](C(C)(C)O)C3)[C@]1(C)CCCC(C)C
inhibition at 10 µM [8]: 10.3%

CC(C)=CC[C@H]1C[C@@]2(C)C(=O)[C@](C(=O)C(C)C)(C(=O)C3=C2O[C@@H](C(C)(C)O)C3)[C@]1(C)CCCC(C)C
inhibition at 10 µM [8]: 23.3%

CC(C)=CCC1=C2OCC[C@@]23C[C@H](CC=C(C)C)C(C)(C)[C@@](C(=O)c2ccccc2)(C1=O)C3=O
inhibition at 10 µM [5]: 1.46% | inhibition at 10 µM [6]: -1.32% | inhibition at 10 µM [7]: 14.4%

CC(C)=CC[C@H]1CC(C)=C2OC(C)(C)[C@@H]3CC[C@@]1(C)[C@]23C(=O)C(C)C
inhibition at 10 µM [8]: 15.9%

CC(C)=CC[C@H]1C[C@@]2(C)C(=O)[C@](C(=O)C(C)C)(C(=O)C3=C2O[C@H](C(C)(C)O)C3)[C@]1(C)CCCC(C)C
viability at 10 µM [9]: 71.6%

CC[C@H](C)C(=O)C12C(=O)[C@]3(CC=C(C)C)O[C@@]1(O)C(C)(C[C@H](CC=C(C)C)[C@@]2(C)CCC=C(C)C)C3=O (some centres not stated)
inhibition at 10 µM [8]: 36.7% | viability at 10 µM [9]: 72.1% | inhibition at 10 µM [5]: 19% | inhibition at 10 µM [6]: -3.16% | inhibition at 10 µM [7]: -25.9%

CC(C)=CC[C@H]1C[C@]2(C)C(=O)C3=C(O[C@H](C(C)(C)O)C3)[C@@](C(=O)C(C)C)(C2=O)[C@]1(C)CCCC(C)C
viability at 10 µM [9]: 75.4%

CC(C)=CCC[C@]1(C)[C@@H](CC=C(C)C)CC2(CC=C(C)C)C(=O)[C@@]3(CC=C(C)C)O[C@]2(O)[C@]1(C(=O)C(C)C)C3=O (some centres not stated)
inhibition at 10 µM [8]: 14%

CC[C@H](C)C(=O)[C@@H]1C(=O)[C@@](C)(O)[C@@H](CC=C(C)C)C[C@@]1(C)CCC=C(C)C
inhibition at 10 µM [8]: 30.5% | inhibition at 10 µM [5]: -13.6% | inhibition at 10 µM [6]: 3.31% | inhibition at 10 µM [7]: -24.4%

CC(C)=CCC1=C2O[C@@H](C(C)(C)O)CC[C@]3(C)[C@@H](CC=C(C)C)C[C@](C)(C1=O)C(=O)[C@]23C(=O)C(C)C
inhibition at 10 µM [8]: 6.1% | inhibition at 10 µM [5]: 0.36% | inhibition at 10 µM [6]: 19.4% | inhibition at 10 µM [7]: -37.1%

C=C(C)[C@@H]1C[C@@]23C[C@@H](CC=C(C)C)C(C)(C)[C@@](CC=C(C)C)(C(=O)C(C(=O)c4ccccc4)=C2O1)C3=O
viability at 10 µM [9]: 73.1% | inhibition at 10 µM [5]: 6.64% | inhibition at 10 µM [6]: -0.2% | inhibition at 10 µM [7]: -29.7%

CC(C)=CCC[C@]1(C)C[C@H](CC=C(C)C)[C@](C)(O)C(=O)[C@H]1C(=O)C(C)C
inhibition at 10 µM [5]: 17.2% | inhibition at 10 µM [6]: 14.7% | inhibition at 10 µM [7]: -25.7%

CCC(C)C(=O)[C@]12C(=O)[C@](CC=C(C)C)(C[C@H](CC=C(C)C)[C@@]1(C)CCC=C(C)C)C(=O)C(CC=C(C)C)=C2O (some centres not stated) [ADHYPERFORIN]
pIC50 [10]: 5.70 | pIC50 [1]: 5.70 | pIC50 [4]: 5.70

COC(=O)c1cc(OC)c2c(c1-c1c(CO)cc(OC)c3c1OCO3)OCO2 [BICYCLOL]
inhibition at 10 µM [8]: 19.5%

O=c1[nH]cc(F)c(=O)[nH]1 [FLUOROURACIL]
inhibition at 10 µM [5]: 68.3% | inhibition at 10 µM [6]: 70.6% | inhibition at 10 µM [7]: 70.4%

CC(C)=CC[C@@]12C[C@H]3[C@@H](C=C(C)C)[C@@](C(=O)c4ccccc4)(C1=O)C(=O)[C@@](CC=C(C)C)(C2=O)C3(C)C [HYPERIBONE K]
inhibition at 10 µM [8]: 49% | viability at 10 µM [9]: 73.1%

Oc1ccc(/C=C/c2cc(O)cc(O)c2)cc1 [RESVERATROL]
viability at 10 µM [9]: 72.6%
